# Assay outcomes as filed in PubChem BioAssay.
# APP 5UTR inh: APP translation inhibition; SH-SY5Y APP 5'UTR-luciferase reporter, luminescence; hit rate 0.82% among 190,000; inhibition, % at 2 µM;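 active means inhibition above a set limit, derived from the sample mean plus 3 SD, cut at about 45% in these data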
# b-catenin transl: alters nuclear translocation of beta-catenin in HeLa cells; immunofluorescence imaging; nuclear translocation activity, % at 5 µM; hit rate 0.3% among 190,000; AID 1665;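 active means nuclear translocation activity above 50% at 5 µM, with a well cell count of 50 or more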;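 further: per-cell ratio of nuclear to cytoplasmic median beta-catenin stain intensity; plate controls were DMSO negative control for no effect and GSK-3 inhibitor IX positive control for full effect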
#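 Test system: HeLa cells, endogenous beta-catenin; Compound: single 5 µM dose plus 0.02–20 µM confirmation series; Times: compound exposure 24 h at 37°C; Signal: fluorescence imaging of beta-catenin antibody stain plus DAPI; Read-out: % activation, nuclear-to-cytoplasmic median beta-catenin signal ratio per cell.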
# MT stabilizer: stabilizes microtubules in HeLa cells; HeLa tubulin immunostaining HCS, 24 h; share of cells brighter than vehicle mean+2SD; hit rate 0.83% among 200,000; % tubulin-high responders, % at 10 µM; AID 2205;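 active means plate Z-score above 3 for both tubulin-high and condensed-nucleus cell shares, with cell loss under 80%, at 10 µM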;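 further: anti alpha tubulin signal scored within the nucleus-defined area of each cell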
# BaF3 parental: reduces parental Ba/F3 cell viability, JAK2V617F counter-screen | CellTiter-Glo ATP luminescence | inhibition, % at 5.6 µM | hit rate 1.1% among 220,000;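 active means inhibition above a per-campaign cutoff, the mean inhibition of all tested compounds plus 3 SD, cut at about 27% in these data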;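 further: 0% = DMSO wells and 100% = JAK Inhibitor I control wells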
# Ba/F3 V617F tox: reduce viability of Ba/F3 cells dependent on JAK2V617F; Ba/F3 EpoR-JAK2V617F viability, ATP luminescence; inhibition, % at 5.6 µM; hit rate 1.1% among 220,000; AID 1446;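 active means inhibition above the campaign mean plus 3 SD over all tested compounds, cut at about 24% in these data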;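 further: cytokine-independent growth of Ba/F3 cells driven by EpoR plus mutant JAK2; 0% = DMSO-treated cells and 100% = JAK inhibitor I control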
# Lmaj promast: inhibitors of Leishmania major promastigote growth; Leishmania major promastigotes, resazurin fluorescence viability; inhibition, % at 10 µM; hit rate 9% among 200,000; AID 1063; in the data active means inhibition above about 50%;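 further: promastigotes grown with compound for 44 hours at 28 °C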
# An asterisk follows results filed as active; . = no result given. An excerpt weighted towards active compounds, which were near 9.6% of everything screened.
SMILES,APP 5UTR inh,b-catenin transl,MT stabilizer,BaF3 parental,Ba/F3 V617F tox,Lmaj promast
C=C(C)C(=O)Nc1cccc(C2=NOC3(C2)C[C@H](C(N)=O)N(C(=O)COc2ccc(Cl)cc2)C3)c1 (stereo partly drawn),.,0,.,.,.,.
COc1ccc(CCN(C)C(=O)CSc2nc3ncc(Cl)cc3[nH]2)cc1OC,-12,2,4,10,3,-3
COc1ccc(Cl)cc1NC(=O)Cn1c(NCCO)nc2ccccc21,-14,1,5,4,0,0
Oc1ccc(-c2nc(-c3ccc(O)c(O)c3)cs2)cc1,94*,66*,15*,81*,88*,12
COc1ccc(C(=O)NC(=O)NC2(C(Cl)(Cl)Cl)OCCO2)cc1,-226,-5,6,-2,-2,5
CCOC(=O)C1=C(C)Nc2ccccc2N=C1NC(=O)/C=C/c1ccc(OC)cc1OC,-29,-3,3,12,4,80*
CCCCc1ccc(N/C(N)=N/c2nc(C)cc(C)n2)cc1,.,-2,.,35*,41*,.
Cc1cc(C)cc(NCc2cc3c(cc2[N+](=O)[O-])OCO3)c1,0,-1,4,8,3,4
Cc1nc2cc(-c3ccc(Cl)cc3)nn2c(C)c1CCC(=O)NC(C)c1ccc2c(c1)OCCO2 (stereo not drawn),41,-2,7,7,0,98*
COC(=O)c1ccc(-c2n[nH]c(=O)c3ccccc23)cc1,24,-2,2,2,-1,-7
O=C(NNC(=O)C1COc2ccccc2O1)c1cccc([N+](=O)[O-])c1 (stereo not drawn),-5,-1,3,-2,-4,2
CN(C)Cc1nnnn1-c1ccccc1,.,2,.,-3,-3,.
O=C(CN1CCOCC1)Nc1c2c(nc3ccccc13)N(Cc1ccccc1)CC2,13,-2,5,2,0,-3
CC(C)CN1CCN(Cc2nc3ccccc3s2)CC1CCO (stereo not drawn),-20,-1,2,1,-2,6
N#Cc1ccc(-c2ccc(OCC(=O)NCCCN3CCCC3=O)cc2)cc1,-4,3,5,0,0,12
Cc1ccc(OCCOCCNC(C)(C)C)c([N+](=O)[O-])c1,-5,1,3,0,0,92*
COc1ccc(C(=O)/C=C/Sc2nc3ccccc3o2)cc1,.,0,.,-6,-2,.
COc1ccc(C2CC(c3cccs3)=Nc3ccccc3S2)cc1 (stereo not drawn),-85,-1,21*,3,1,64*
O=C(Cn1nnc2ccccc21)c1ccc(Cl)cc1,.,1,.,-4,-2,.
C=CCn1c(SCc2cc(C(C)=O)ccc2OCC)nc2ccccc2c1=O,93*,98*,18*,79*,84*,97*
CCc1cccc(N(C)C(N)=Nc2cccc3ccccc23)c1,.,1,.,.,.,.
COC(=O)c1nn(-c2ccccc2)c(=O)cc1O,-1,1,4,0,-3,11
CCn1c2ccccc2c2cc(CN3CCN(S(C)(=O)=O)CC3)ccc21,6,0,3,1,0,68*
O=C(NCc1ccccn1)c1cc(-c2ccc(-c3ccccc3)cc2)nc2ccccc12,-107,3,3,36*,34*,-2
O=C(Cn1cccc1C(=O)c1ccccc1)NCc1cccc(Cl)c1,-28,0,2,1,-2,8
SMILES,APP 5UTR inh,b-catenin transl,MT stabilizer,BaF3 parental,Ba/F3 V617F tox,Lmaj promast
COc1ccc(-c2ccc(SCC(=O)c3ccc(F)cc3)nn2)cc1OC,-31,-1,2,8,6,63*
COc1ccc(O)c(CN2CCN(C/C=C/c3ccccc3)CC2)c1,-7,3,4,2,-3,85*
c1ccc2nc3c(nc2c1)c1ccccc1n3CCN1CCOCC1,-13,.,5,77*,84*,39
Brc1ccc(-c2csc3[n+]2CCCCC3)cc1,0,-1,2,55*,55*,4
CNC(=O)c1[nH]cnc1C(=O)Nc1ccccc1C,9,.,3,6,4,4
CCOc1ccc(-c2cc(CCCC(=O)Nc3cccc(OC)c3)no2)cc1,80*,100*,23*,0,-4,-6
CCOC(=O)C1(Cc2cccc(F)c2)CCN(Cc2ccc(COC)o2)CC1,.,1,.,-1,-1,.
O=C(CSc1cccc[n+]1[O-])c1ccccc1Br,-8,-2,5,7,7,99*
O=C(NCC1CCCO1)C(c1cccs1)N(C(=O)c1ccc(-c2ccccc2)[nH]1)C1CCCC1 (stereo not drawn),5,1,4,4,-2,92*
O=C(O)/C=C/c1cnc2ccccc2n1,3,-3,2,2,3,0
O=C(Nc1ccccc1)c1ccccc1C(=O)N1CCCCC1,9,0,4,1,-2,-7
Cc1cc(C)n(-c2ncc3c(n2)N(CCO)CCOC3=O)n1,.,-1,.,5,-4,.
COc1cc(Cl)c(S(=O)(=O)NCCCN2CCOCC2)cc1Cl,-6,-2,1,-1,-3,93*
CC(=O)c1c(C)[nH]c(C(=O)OCC(=O)Nc2cccc(S(=O)(=O)N3CCCC3)c2)c1C,6,0,4,14,5,-3
CN1CCN(CCCC(=O)c2ccc(F)cc2)CC1,-3,2,6,92*,1,17
CCC(C)NCCCCOc1ccc(Cl)cc1C (stereo not drawn),-8,-4,2,5,1,97*
O=C(NNC(=O)C1CCN(Cc2ccccc2)CC1)c1cccs1,7,0,2,2,2,-7
O=C(/C=C\c1ccccc1[N+](=O)[O-])Nc1ccccc1,-73,-3,2,5,1,-5
COC(=O)N/N=C/c1cc(Br)ccc1O,2,0,3,10,3,-3
O=C(CCc1nnc(-c2ccsc2)o1)N1CCCCC1CCn1ccnc1 (stereo not drawn),-25,-2,2,3,2,6
